For eleven compounds, Activity results are on record in ChEMBL document CHEMBL1154054, “Novel 4-(morpholin-4-yl)-N'-(arylidene)benzohydrazides: synthesis, antimycobacterial activity and QSAR investigations” (Eur J Med Chem, 2009).

Holding throughout (format): functional
Assay [1] has as its system Mycobacterium tuberculosis. Briefly: Antimycobacterial activity against multidrug resistant Mycobacterium tuberculosis at 0.05 ug/ml after 72 hrs by LRP assay. The method in brief:
(§1)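 Luciferase reporter phage assay on M. tuberculosis (H37Rv, or clinical isolates resistant to S, H, R and E). Each sample had two drug-free controls and four drug concentrations, incubated 72 h at 37 °C. High-titer phAE129 phage plus 0.1 M CaCl₂ was added, then 4 h at 37 °C. Equal volume D-luciferin (0.3 mM, pH 4.5 citrate) was added; RLU integrated 10 s, duplicate mean; % RLU reduction vs control.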

In assay [2] the test system is Mycobacterium tuberculosis. The assay can be described thus: Antimycobacterial activity against multidrug resistant Mycobacterium tuberculosis at 0.5 ug/ml after 72 hrs by LRP assay. The gist of the method: as §1
Assay [3] has as its system Mycobacterium tuberculosis. The assay can be described thus: Antimycobacterial activity against multidrug resistant Mycobacterium tuberculosis at 5 ug/ml after 72 hrs by LRP assay. The method in brief:
as §1

For assay [4], the system named is Mycobacterium tuberculosis. The assay can be described thus: Antimycobacterial activity against multidrug resistant Mycobacterium tuberculosis at 10 ug/ml after 72 hrs by LRP assay. The method in brief:
as §1

Take `Cc1ccc(/C=N/NC(=O)c2ccc(N3CCOCC3)cc2)cc1`: the Activity in assay [1] turned out to be 48.49%; in assay [2], 87.24%; in assay [3], 90.83%; in assay [4] it was 91.37%.
In the same order, the values of `COc1cc(/C=N/NC(=O)c2ccc(N3CCOCC3)cc2)cc(OC)c1OC` are 35.83%, 96.88%, 90.29% and 90.24%.
For `O=C(N/N=C1\C=CCO1)c1ccc(N2CCOCC2)cc1`, in that order: 58.54%, 86.92%, 92.52% and 93.72%.
As for `O=C(N/N=C/c1ccc(F)cc1)c1ccc(N2CCOCC2)cc1`, the Activity stood at 83.22% in assay [1], 86.33% in assay [2], 93.28% in assay [3] and 95.09% in assay [4].
Consider `O=C(N/N=C/c1ccc(O)cc1)c1ccc(N2CCOCC2)cc1`, for which the Activity in assay [1] is 43.92%; in assay [2], 73.58%; in assay [3], 88.08%; in assay [4] it was 88.45%.
In the same order, the values of `COc1ccc(/C=N/NC(=O)c2ccc(N3CCOCC3)cc2)cc1` are 56.53%, 82.97%, 89.33% and 90.36%.
Regarding `O=C(N/N=C/c1cccc([N+](=O)[O-])c1)c1ccc(N2CCOCC2)cc1`, the Activity in assay [1] is 29.92%; in assay [2], 87.17%; in assay [3] it was 90.07%; in assay [4], 88.86%.
For the compound `O=C(N/N=C/c1ccc(Cl)cc1)c1ccc(N2CCOCC2)cc1`, the Activity worked out at 67.15% in assay [1], 89.91% in assay [2], 91.19% in assay [3] and 94.29% in assay [4].
Turning to `O=C(N/N=C\C=C\c1ccccc1)c1ccc(N2CCOCC2)cc1`, the Activity is on record as 55.7% in assay [1], 85.67% in assay [2], 91.61% in assay [3] and 92.1% in assay [4].
`CN(C)c1ccc(/C=N/NC(=O)c2ccc(N3CCOCC3)cc2)cc1`: the Activity came out at 48.14% in assay [1], 90.72% in assay [2], 93.18% in assay [3] and 95.02% in assay [4].
For `NNC(=O)c1ccncc1` [ISONIAZID], the Activity in assay [1] amounted to 84.37%; in assay [2], 89.6%; in assay [3], 95.85%; in assay [4] it was 94.7%.
